The record followed here is ChEMBL document CHEMBL1140445, “Design, synthesis, and preliminary pharmacological evaluation of a set of small molecules that directly activate gi proteins” (J Med Chem, 2005).

What all share (format): functional
Experiment [1] has as its target T1, Guanine nucleotide-binding protein G(i) subunit alpha-1 (Homo sapiens, UniProt P63096). Nature of the experiment: Concentration required to stimulate binding of [35S]GTP-gamma-S, with G alpha i1. Put shortly: (§1)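 His-tagged recombinant Gαi subunits were expressed in E. coli BL21/DE3 and purified by IMAC. 3 pmol of subunit, native or in lipid vesicles, was incubated 30 min at 30 °C with 0.1 μM [35S]GTPγS in 50 mM Hepes-NaOH, 1 mM EDTA, 1 mM DTT and 100 μM MgSO4. The reaction was stopped with ice-cold buffer and filtered on cellulose nitrate. EC50 came from 1×10^-7 to 1×10^-4 M (eight concentrations).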
Background: Binding of GTPγS marks nucleotide exchange on a G protein.

In experiment [2] the target is T2, Guanine nucleotide-binding protein G(i) subunit alpha-3 (Homo sapiens, UniProt P08754). Kind of experiment: Concentration required to stimulate binding of [35S]GTP-gamma-S, with G alpha i3. Put shortly: as §1
The target in experiment [3] is T3, Guanine nucleotide-binding protein G(o) subunit alpha (Homo sapiens, UniProt P09471). Nature of the experiment: Concentration required to stimulate binding of [35S]GTP-gamma-S, with G alpha o1. Put shortly: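 Gαo: His-tagged recombinant subunit from E. coli BL21/DE3, IMAC-purified. 3 pmol, native or vesicle-reconstituted, incubated 30 min at 20 °C with 0.1 μM [35S]GTPγS in Hepes-NaOH/EDTA/DTT/100 μM MgSO4 mix. The reaction was stopped with ice-cold Tris/MgCl2/NaCl buffer, filtered on cellulose nitrate and washed. EC50 was derived from eight concentrations spanning 1×10^-7 to 1×10^-4 M.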
Target sequence in this assay (P09471 whole entry): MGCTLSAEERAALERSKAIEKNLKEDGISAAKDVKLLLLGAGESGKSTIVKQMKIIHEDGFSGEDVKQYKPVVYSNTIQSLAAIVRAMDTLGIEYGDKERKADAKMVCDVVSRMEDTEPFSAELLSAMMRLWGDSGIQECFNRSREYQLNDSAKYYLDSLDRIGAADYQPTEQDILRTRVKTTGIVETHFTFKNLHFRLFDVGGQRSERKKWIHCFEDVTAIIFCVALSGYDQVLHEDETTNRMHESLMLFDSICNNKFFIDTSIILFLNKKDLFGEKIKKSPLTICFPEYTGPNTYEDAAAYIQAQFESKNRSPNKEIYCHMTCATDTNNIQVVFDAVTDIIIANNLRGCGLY

For experiment [4], the target named is T1, Guanine nucleotide-binding protein G(i) subunit alpha-1. Kind of experiment: Percent stimulation of [35S]GTP-gamma-S, binding to G alpha i1 at 5E-5 M of basal for 30 minutes. The method, boiled down: (§2)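 Recombinant His-tagged Gαi subunit (3 pmol, native or in lipid vesicles) was incubated with compound at 5×10^-5 M and 0.1 μM [35S]GTPγS, 30 min at 30 °C, in 50 mM Hepes-NaOH, 1 mM EDTA, 1 mM DTT, 100 μM MgSO4. Filter-bound GTPγS after ice-cold stop and cellulose-nitrate filtration is expressed as percent of basal.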

Experiment [5] concerns the target T2, Guanine nucleotide-binding protein G(i) subunit alpha-3. Kind of experiment: Percent stimulation of [35S]GTP-gamma-S, binding to G alpha i3 at 5E-5 M of basal for 30 minutes. Put shortly:
as §2

For experiment [6], the target named is T3, Guanine nucleotide-binding protein G(o) subunit alpha. Nature of the experiment: Percent stimulation of [35S]GTP-gamma-S, binding to G alpha o1 at 5E-5 M of basal for 30 minutes. The method, boiled down:
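With Gαo (3 pmol recombinant His-tagged subunit, native or vesicle-reconstituted), binding of 0.1 μM [35S]GTPγS was measured during 30 min at 20 °C with compound at 5×10^-5 M, in Hepes-NaOH buffer with EDTA, DTT and 100 μM MgSO4. Samples were filtered on cellulose nitrate, and the value is percent of basal binding.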
Target sequence in this assay (P09471 2-354 limits assumed): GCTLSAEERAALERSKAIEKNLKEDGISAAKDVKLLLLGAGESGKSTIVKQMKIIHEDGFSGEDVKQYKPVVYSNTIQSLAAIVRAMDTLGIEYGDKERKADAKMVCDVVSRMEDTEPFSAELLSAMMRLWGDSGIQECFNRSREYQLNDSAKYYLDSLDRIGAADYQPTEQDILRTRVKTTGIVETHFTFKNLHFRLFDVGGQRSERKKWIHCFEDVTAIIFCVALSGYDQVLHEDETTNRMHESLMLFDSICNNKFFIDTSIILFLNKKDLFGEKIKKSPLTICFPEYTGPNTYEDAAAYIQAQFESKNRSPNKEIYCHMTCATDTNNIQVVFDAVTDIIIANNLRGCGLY

T2 sequence (P08754 whole entry): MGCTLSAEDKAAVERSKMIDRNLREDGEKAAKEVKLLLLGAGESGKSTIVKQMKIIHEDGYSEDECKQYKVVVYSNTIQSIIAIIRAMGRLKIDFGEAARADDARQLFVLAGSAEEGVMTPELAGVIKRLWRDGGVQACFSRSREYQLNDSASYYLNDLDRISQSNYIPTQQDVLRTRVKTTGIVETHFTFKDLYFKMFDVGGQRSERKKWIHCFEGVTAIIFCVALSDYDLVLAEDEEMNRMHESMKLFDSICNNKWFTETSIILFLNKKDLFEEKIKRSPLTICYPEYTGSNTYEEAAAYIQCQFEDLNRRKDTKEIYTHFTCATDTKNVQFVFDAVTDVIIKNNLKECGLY
T1 sequence (P63096 whole entry): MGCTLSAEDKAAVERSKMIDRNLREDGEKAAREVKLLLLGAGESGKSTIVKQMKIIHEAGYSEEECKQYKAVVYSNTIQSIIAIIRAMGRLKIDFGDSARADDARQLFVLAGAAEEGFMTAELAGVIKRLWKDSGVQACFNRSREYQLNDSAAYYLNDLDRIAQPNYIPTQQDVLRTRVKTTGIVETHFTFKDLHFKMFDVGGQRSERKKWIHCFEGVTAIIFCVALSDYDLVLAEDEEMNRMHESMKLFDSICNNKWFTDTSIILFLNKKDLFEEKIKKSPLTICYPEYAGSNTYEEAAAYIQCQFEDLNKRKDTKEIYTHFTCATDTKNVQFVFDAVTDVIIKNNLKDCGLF

Usually EC50 stands for the concentration giving half of the maximal effect. High values mean a less potent agent, low ones a more potent agent. As for `CCCCCCCCCCCCCCCN1CCC(N)CC1`, the EC50 in experiment [1] worked out at 22.1 µM; in experiment [2], 27.6 µM; in experiment [3] it was 23 µM. The Stimulation in experiment [4] came to 3350%; in experiment [5], 3780%; in experiment [6] it was 6890%.
Turning to `CCCCCCCCCCCCCCCN1CCN(N)CC1`, the figures for the concentration giving a half-maximal response (EC50) in experiment [1], in experiment [2] and in experiment [3] were 6.5 µM, 6.5 µM and 3.7 µM, respectively. In addition, the Stimulation in experiment [4] was found to be 2330%; in experiment [5], 2820%; in experiment [6], 2870%.
Consider `CCCCCCCCCCCCCCC(=O)N1CCN(N)CC1`, for which the EC50 in experiment [1] came out at 28.6 µM; in experiment [2], 24.6 µM; in experiment [3], 374 µM. Moreover, the Stimulation came out at 173% in experiment [4], 211% in experiment [5] and 194% in experiment [6].
Regarding `COc1ccccc1CN1CCC(C2CCNCC2)CC1`, the concentration for a half-maximal effect (EC50) in experiment [2] was determined as 38.8 µM. In addition, the Stimulation stood at 60% in experiment [4], 391% in experiment [5] and 129% in experiment [6].
On to `CCCCCCCCCCCCCCCCCN1CCC(C2CCNCC2)CC1`, for which the half-maximal effective concentration (EC50) turned out to be 35.7 µM in experiment [1], 41.5 µM in experiment [2] and 13.4 µM in experiment [3]. The Stimulation is 5690% in experiment [4], 5660% in experiment [5] and 3480% in experiment [6].
For `CCCCCCCCCCCCC(=O)N1CCC(C2CCNCC2)CC1`, the values for the concentration for a half-maximal effect (EC50) in experiment [1], in experiment [2] and in experiment [3] were 17.6 µM, 12.1 µM and 18.1 µM, respectively. The Stimulation in experiment [4] was found to be 950%; in experiment [5] it was 1180%; in experiment [6] it was 1500%.
Turning to `CCCCCCCCCCCCCCC(=O)NN1CCNCC1`, the values for the EC50 in experiment [1], in experiment [2] and in experiment [3] were 38.5 µM, 24.9 µM and 23.4 µM, respectively. The figures for the Stimulation in experiment [4], in experiment [5] and in experiment [6] were 2320%, 3690% and 4640%, respectively.
For `CCCCCCCCCCCCCCCNCC1CCN(CCN)CC1`, the values for the EC50 in experiment [1], in experiment [2] and in experiment [3] were 17.8 µM, 23 µM and 24.3 µM, respectively. Also, the Stimulation was determined as 825% in experiment [4], 815% in experiment [5] and 942% in experiment [6].
As for `CCCCCCCCCCCCCCCNC(=O)C1CCN(CCN)CC1`, the concentration for a half-maximal effect (EC50) was 18.4 µM in experiment [1], 19 µM in experiment [2] and 16.9 µM in experiment [3]. Besides, the Stimulation stood at 2630% in experiment [4], 2720% in experiment [5] and 3350% in experiment [6].
As for `CCCCCCCCCCCCCCCN1CCC(C2CCN(C)CC2)CC1`, the Stimulation in experiment [4] was 97%; in experiment [5], 80%; in experiment [6], 93%.
In the case of `CCCCCCCCCCCCCCC(=O)NC1CCNCC1`, the EC50 in experiment [1] stood at 50.2 µM; in experiment [2], 34.3 µM; in experiment [3], 22.7 µM. Further, the Stimulation in experiment [4] was 1270%; in experiment [5] it was 1290%; in experiment [6] it was 1370%.
For `CCCCCCCCCCCCC(=O)N1CCC(C2CCN(C)CC2)CC1`, the Stimulation in experiment [4] came out at 84%; in experiment [5], 75%; in experiment [6] it was 126%.
On to `CCCCCCCCCCCCCCCNC1CCNCC1`, for which the EC50 came out at 11.8 µM in experiment [1], 11.2 µM in experiment [2] and 13.3 µM in experiment [3]. The Stimulation was determined as 3370% in experiment [4], 3440% in experiment [5] and 3830% in experiment [6].
On to `CCCCCCCCCCCCCCC(=O)N1CCC(CCC2CCN(C)CC2)CC1`, for which the EC50 was 20.1 µM in experiment [1], 6.1 µM in experiment [2] and 12.5 µM in experiment [3]. In addition, the Stimulation in experiment [4] turned out to be 577%; in experiment [5] it was 815%; in experiment [6], 742%.
Take `CCCCCCCCCCCCCNC1CCNCC1`: the EC50 in experiment [1] was found to be 36.4 µM; in experiment [2], 18.8 µM; in experiment [3] it was 25.5 µM. Further, the Stimulation in experiment [4] is 1480%; in experiment [5], 2000%; in experiment [6] it was 2350%.
Turning to `CCCCCCCCCCCCCCCN1CCC(NC2CCNCC2)CC1`, the EC50 in experiment [1] amounted to 32.4 µM; in experiment [2] it was 14.4 µM; in experiment [3], 13.5 µM. Besides, the figures for the Stimulation in experiment [4], in experiment [5] and in experiment [6] were 1540%, 2280% and 3040%, respectively.
Turning to `CCCCCCCCCCCCNC(=O)C(N)CCCCN` (stereo not drawn), the values for the EC50 in experiment [1], in experiment [2] and in experiment [3] were 47.9 µM, 43.9 µM and 28.8 µM, respectively. Also, the results for the Stimulation in experiment [4], in experiment [5] and in experiment [6] were 900%, 1030% and 2510%, respectively.
For the molecule `CCCCCCCCCCCCCN1CCC(C2CCNCC2)CC1`, the results for the EC50 in experiment [1], in experiment [2] and in experiment [3] were 21.1 µM, 21.2 µM and 27.1 µM, respectively. For the same molecule, the Stimulation in experiment [4] amounted to 755%; in experiment [5], 406%; in experiment [6], 913%.
As for `CCCCCCCCCCCCCCC(=O)N1CCC(N)CC1`, the EC50 turned out to be 25.5 µM in experiment [1], 25.1 µM in experiment [2] and 25.8 µM in experiment [3]. In addition, the figures for the Stimulation in experiment [4], in experiment [5] and in experiment [6] were 1050%, 1070% and 1280%, respectively.
Regarding `CCCCCCCCCCCCCN1CCC(C2CCN(C)CC2)CC1`, the results for the EC50 in experiment [1], in experiment [2] and in experiment [3] were 18.7 µM, 18.9 µM and 19.3 µM, respectively. Besides, the Stimulation in experiment [4] worked out at 704%; in experiment [5], 435%; in experiment [6] it was 420%.
On to `CCCCCCCCCCCCCCCNC(=O)C1CCNCC1`, for which the concentration for a half-maximal effect (EC50) was found to be 6.4 µM in experiment [1], 5.9 µM in experiment [2] and 8.2 µM in experiment [3]. Also, the Stimulation in experiment [4] stood at 973%; in experiment [5], 986%; in experiment [6], 2270%.
With `CCCCCCCCCCCCCCC(=O)N1CCC(C2CCN(C)CC2)CC1`, the results for the half-maximal effective concentration (EC50) in experiment [1], in experiment [2] and in experiment [3] were 6 µM, 17.9 µM and 34.9 µM, respectively. The Stimulation amounted to 392% in experiment [4], 265% in experiment [5] and 531% in experiment [6].
Take `CCCCCCCCCCCCCCCNCC1CCNCC1`: the EC50 in experiment [1] came to 10.6 µM; in experiment [2], 11.4 µM; in experiment [3] it was 12.4 µM. Also, the Stimulation was 2460% in experiment [4], 1930% in experiment [5] and 4160% in experiment [6].
For `CCCCCCCCCCCCCCC(=O)N1CCC(C2CCNCC2)CC1`, the EC50 came out at 8.6 µM in experiment [1], 9.3 µM in experiment [2] and 5.6 µM in experiment [3]. Also, the Stimulation was determined as 1540% in experiment [4], 1560% in experiment [5] and 2390% in experiment [6].
As to `CCCCCCCCCCCCCCCNC(=O)C1CCN(CCNC=O)CC1`, the EC50 amounted to 8.6 µM in experiment [1], 9.3 µM in experiment [2] and 5.5 µM in experiment [3]. The Stimulation in experiment [4] stood at 3290%; in experiment [5], 3240%; in experiment [6], 3600%.
`CCCCCCCCCCCCCCCN1CCC(CCC2CCNCC2)CC1`: the concentration for a half-maximal effect (EC50) is 451 µM in experiment [1], 8050 µM in experiment [2] and 10.5 µM in experiment [3]. Also, the Stimulation in experiment [4] turned out to be 2460%; in experiment [5], 2400%; in experiment [6] it was 5010%.
As to `CCCCCCCCCCCCCCC[N+]1(C)CCC(C2CCNCC2)CC1` (stereo not drawn), the EC50 in experiment [1] turned out to be 14.7 µM; in experiment [2] it was 16 µM; in experiment [3], 10.1 µM. Also, the Stimulation in experiment [4] came to 1580%; in experiment [5], 1630%; in experiment [6], 2090%.
In the case of `CCCCCCCCCCCCCCCCC(=O)N1CCC(C2CCN(C)CC2)CC1`, the EC50 was 23 µM in experiment [1], 23.3 µM in experiment [2] and 21.4 µM in experiment [3]. Further, the Stimulation amounted to 232% in experiment [4], 181% in experiment [5] and 472% in experiment [6].
On to `CCCCCCCCCCCCCCC(=O)N1CCC(CCC2CCNCC2)CC1`, for which the results for the EC50 in experiment [1], in experiment [2] and in experiment [3] were 6.6 µM, 6.3 µM and 6.1 µM, respectively. Also, the Stimulation in experiment [4] stood at 845%; in experiment [5], 1090%; in experiment [6] it was 724%.
Consider `CCCCCCCCCCCCCCCCCN1CCC(C2CCN(C)CC2)CC1`, for which the Stimulation in experiment [4] came to 81%; in experiment [5], 97%; in experiment [6] it was 99%.
For `CCCCCCCCCCCCCCCN1CCC(CCC2CCN(C)CC2)CC1`, in that order: 86%, 102% and 132%.
As to `CCCCCCCCCCCCCCCCC(=O)N1CCC(C2CCNCC2)CC1`, the results for the EC50 in experiment [1], in experiment [2] and in experiment [3] were 25.4 µM, 24.4 µM and 22.6 µM, respectively. Moreover, the Stimulation in experiment [4] was 612%; in experiment [5], 424%; in experiment [6], 920%.
